ChEMBL document CHEMBL1126129, “Flavones. 3. Synthesis, biological activities, and conformational analysis of isoflavone derivatives and related compounds” (1992)
Calls of active or inactive are those of the source. No cut-off for these calls is given here.

Experiments:
Rattus norvegicus [1] = test: In vivo inhibition of carrageenan-induced paw oedema in rats following 50 mg/kg administration.; assay type: functional
Method in brief: (§1)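 Male Sprague-Dawley rats, housed 1 week, 160-200 g at test, groups of six. Dosed orally in 0.5% aqueous methocel 2 h before carrageenan challenge; controls got vehicle. Paw volume measured by mercury plethysmometer immediately and 3 h later. % inhibition = (Δcontrol − Δtest)/Δcontrol × 100, compared with control by analysis of variance. Usually one experiment per compound.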

Rattus norvegicus [2] = test: Antihypertensive activity was measured as decrease in systolic blood pressure in spontaneously hypertensive rats at 75 mg/kg, po 24 hours after dosing; assay type: functional, Artery
Method in brief: (§2)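 Male spontaneously hypertensive rats (Wistar-Kyoto strain), five per dose group. Systolic arterial pressure measured by indirect tail cuff. Dosing was 75 mg/kg po, or 30 mg/kg iv for one analog. Percentage fall in systolic pressure recorded at stated hours after dosing. Significance vs control at p < 0.05; non-significant falls flagged.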

Rattus norvegicus [3] = test: Antihypertensive activity was measured as decrease in systolic blood pressure in spontaneously hypertensive rats at 75 mg/kg, po 2 hours after dosing; NS denotes not significant; assay type: functional, organism-based; design: dose 75 mg/kg; settings: Artery; method in brief: as §2
Rattus norvegicus [4] = test: Antihypertensive activity was measured as decrease in systolic blood pressure in spontaneously hypertensive rats at 75 mg/kg, po 5 hours after dosing; assay type: functional, Artery; method in brief: as §2
Rattus norvegicus [5] = test: Antihypertensive activity was measured as decrease in systolic blood pressure in spontaneously hypertensive rats at 75 mg/kg, po 7.5 hours after dosing; assay type: functional, Artery; method in brief: as §2
Rattus norvegicus [6] = test: Antihypertensive activity was measured as decrease in systolic blood pressure in spontaneously hypertensive rats at 75 mg/kg, po 2 hours after dosing; assay type: functional, Artery; method in brief: as §2
Rattus norvegicus [7] = test: Antiinflammatory activity was measured as %inhibition of carrageenan-induced paw edema in male rats at 50 mg/kg dose; assay type: functional; method in brief: as §1
Rattus norvegicus [8] = test: Antiinflammatory activity was measured as inhibition of carrageenan-induced paw edema in male rats at 4 mg/kg dose; assay type: functional; method in brief: as §1
Rattus norvegicus [9] = test: Antihypertensive activity was measured as decrease in systolic blood pressure in spontaneously hypertensive rats at 75 mg/kg, po 24 hours after dosing; NS denotes not significant; assay type: functional, organism-based; design: dose 75 mg/kg; settings: Artery; method in brief: as §2
Rattus norvegicus [10] = test: Antihypertensive activity was measured as decrease in systolic blood pressure in spontaneously hypertensive rats at 75 mg/kg, po 5 hours after dosing; NS denotes not significant; assay type: functional, organism-based; design: dose 75 mg/kg; settings: Artery; method in brief: as §2
Rattus norvegicus [11] = test: Antihypertensive activity was measured as decrease in systolic blood pressure in spontaneously hypertensive rats at 75 mg/kg, po 7.5 hours after dosing; NS denotes not significant; assay type: functional, organism-based; design: dose 75 mg/kg; settings: Artery; method in brief: as §2
Rattus norvegicus [12] = test: Antiinflammatory activity was measured as %inhibition of carrageenan-induced paw edema in male rats at 25 mg/kg dose; assay type: functional; method in brief: as §1
Rattus norvegicus [13] = test: Antihypertensive activity was measured as decrease in systolic blood pressure in spontaneously hypertensive rats at 30 mg/kg, iv 2 hours after dosing; NS denotes not significant; assay type: functional, organism-based; design: dose 30 mg/kg; settings: Artery; method in brief: as §2
Rattus norvegicus [14] = test: Antiinflammatory activity was measured as inhibition of carrageenan-induced paw edema in male rats at 25 mg/kg dose; assay type: functional; method in brief: as §1

Structure (SMILES) | inhibition in vivo at 50 mg/kg (Rattus norvegicus [1]) [%] | Decrease in SBP (Rattus norvegicus [3]) | Decrease in SBP (Rattus norvegicus [4]) [%] | Decrease in SBP (Rattus norvegicus [5]) [%] | also measured
O=c1cc(-c2ccccc2)oc2cc(OCCCNC3CCCC3)ccc12 | 21 | – | – | – | –
CC(C)NCC(O)COc1ccc2c(=O)c(-c3ccccc3)coc2c1 (stereo not drawn) | 33 | inactive | 11 | 14 | Decrease in SBP (Rattus norvegicus [2]): 21%
CC(C)NCC(O)COc1ccc2c(=O)c(-c3ccccc3)c(C(C)C)oc2c1 (stereo not drawn) | 28 | – | 20 | 25 | Decrease in SBP (Rattus norvegicus [2]): 15%; Decrease in SBP (Rattus norvegicus [6]): 18%
CC(C)NCC(O)COc1ccc2c(=O)cc(-c3ccccc3)oc2c1 (stereo not drawn) | – | – | 18 | 23 | Decrease in SBP (Rattus norvegicus [2]): 16%; inhibition in vivo at 50 mg/kg (Rattus norvegicus [7]): 14.5%; Decrease in SBP (Rattus norvegicus [6]): 12%
COc1ccc2c(c1)c(CC(=O)O)c(C)n2C(=O)c1ccc(Cl)cc1 [INDOMETHACIN] | – | – | – | – | Inhibition (Rattus norvegicus [8]): 44.6%
Cc1oc2cc(OCC(O)CNC(C)C)ccc2c(=O)c1-c1ccccc1 (stereo not drawn) | 19 | inactive | 12 | 19 | Decrease in SBP (Rattus norvegicus [2]): 17%
Cc1oc2cc(OCC(O)C[N+](C)(C)C(C)C)ccc2c(=O)c1-c1ccccc1.[I-] (stereo not drawn) | 36 | inactive | – | 0.1 | Decrease in SBP (Rattus norvegicus [9]): inactive; Decrease in SBP (Rattus norvegicus [10]): inactive
CC(C)NCC(O)COc1ccc2c(=O)c(-c3ccccc3)c(C3CCCCC3)oc2c1 (stereo not drawn) | 24 | inactive | – | – | Decrease in SBP (Rattus norvegicus [9]): inactive; Decrease in SBP (Rattus norvegicus [11]): inactive; Decrease in SBP (Rattus norvegicus [10]): inactive
Cc1oc2cc(OCC(O)CN(C)C(C)C)ccc2c(=O)c1-c1ccccc1 (stereo not drawn) | 19 | inactive | – | – | Decrease in SBP (Rattus norvegicus [9]): inactive; Decrease in SBP (Rattus norvegicus [11]): inactive; Decrease in SBP (Rattus norvegicus [10]): inactive
CN(C)CCCOc1ccc2c(=O)cc(-c3ccccc3)oc2c1 | 13 | – | – | – | –
CC(C)NCC(O)COc1ccc2c(=O)c(-c3ccccc3)c(-c3ccccc3)oc2c1 (stereo not drawn) | – | – | 23 | 30 | Decrease in SBP (Rattus norvegicus [2]): 34%; inhibition in vivo at 50 mg/kg (Rattus norvegicus [7]): 24.6%; Decrease in SBP (Rattus norvegicus [6]): 15%; inhibition in vivo at 25 mg/kg (Rattus norvegicus [12]): 32%
CC(C)NCCCOc1ccc2c(=O)cc(-c3ccccc3)oc2c1 | 41 | – | – | – | –
CCCNCC(O)COc1ccc2c(=O)c(-c3ccccc3)c(C(F)(F)F)oc2c1 (stereo not drawn) | 22 | inactive | 11 | 12 | Decrease in SBP (Rattus norvegicus [2]): 17%
Clc1cccc(Cl)c1NC1=NCCN1 [CLONIDINE] | – | – | 15 | – | –
CCCNCC(O)COc1cccc2c(=O)c(-c3ccccc3)coc12 (stereo not drawn) | – | – | – | – | Decrease in SBP (Rattus norvegicus [13]): inactive
O=c1c(-c2ccccc2)coc2cc(OCC(O)CNC3CCCCCCC3)ccc12 (stereo not drawn) | 21 | inactive | – | – | Decrease in SBP (Rattus norvegicus [9]): inactive; Decrease in SBP (Rattus norvegicus [11]): inactive; Decrease in SBP (Rattus norvegicus [10]): inactive; inhibition in vivo at 25 mg/kg (Rattus norvegicus [14]): 41%
COc1c(-c2ccccc2)oc2cc(OCCCNC(C)C)ccc2c1=O | -2 | – | – | – | –
CC(C)NCC(O)COc1ccc2c(=O)c(-c3ccccc3)c(-c3ccco3)oc2c1 (stereo not drawn) | 19 | inactive | – | 15 | Decrease in SBP (Rattus norvegicus [9]): inactive; Decrease in SBP (Rattus norvegicus [10]): inactive
O=c1cc(-c2ccccc2)oc2cc(OCCCNC3CCCCCCC3)ccc12 | 26 | – | – | – | –
CC(C)(C)NCCCOc1ccc2c(=O)cc(-c3ccccc3)oc2c1 | 34 | – | – | – | –
CCCNCCCOc1ccc2c(=O)cc(-c3ccccc3)oc2c1 | 18 | – | – | – | –
CCCCCNCCCOc1ccc2c(=O)cc(-c3ccccc3)oc2c1 | -9 | – | – | – | –
CC(C)NCC(O)COc1ccc2c(=O)c(-c3ccccc3)c(Cc3ccccc3)oc2c1 (stereo not drawn) | -3.4 | inactive | – | – | Decrease in SBP (Rattus norvegicus [9]): inactive; Decrease in SBP (Rattus norvegicus [11]): inactive; Decrease in SBP (Rattus norvegicus [10]): inactive
CC(C)NCC(O)COc1ccc2c(=O)c(-c3ccccc3)c(C(F)(F)F)oc2c1 (stereo not drawn) | 28 | inactive | 16 | 16 | Decrease in SBP (Rattus norvegicus [2]): 20%
